# Results reported in publication PMC4109288 (Lancet, 2012).
# Marks after values point to notes of the source that are not given here.
# Assays:
# [1] = system: K601E BRAF-mutant cell line; conditions: cited from earlier work
# [2] = system: BRAF-mutant metastatic melanoma; conditions: cited from earlier work
# [3] = cited from earlier work; for Penetration of the blood-brain barrier: in vivo
# [4] = Phase I trial: safety and tolerability, adverse events; conditions: in vivo
# [5] = system: V600 BRAF-mutant melanoma with untreated brain metastases; assay: RP2D expansion, brain lesion assessment by MRI and PFS; format: in vivo, human
# Procedure, shortened: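 Expansion cohort of patients with asymptomatic, untreated brain metastases ≥3 mm and no prior resection, stereotactic radiosurgery or whole-brain radiotherapy, given 150 mg BID. BRAF was centrally genotyped. Lesions were imaged by gadolinium-enhanced T1-weighted MRI, first at 6 weeks and then every 9 weeks. Sum of diameters of lesions ≥3 mm at baseline was expressed as % change from baseline. RECIST 1.0 applied. PFS by Kaplan–Meier.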
# tumour FDG uptake = assay: FDG-PET imaging at baseline and Week 2; format: in vivo, human; conditions: 35 mg QD–300 mg BID, Week 2
# Procedure, shortened: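 Pharmacodynamic FDG-PET imaging at baseline and on Day 15 of daily dabrafenib-class dosing. Patients were in the accelerated dose-titration cohorts, which started at 12 mg daily on 21-day cycles.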
# [6] = system: non-V600E BRAF-mutant melanoma; assay: Tumour response and PFS in melanoma with non-V600E BRAF mutations; format: in vivo, human
# Procedure, shortened: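 Melanoma patients with V600K or non-V600 or complex BRAF mutations, treated at all dose levels (titration from 12 mg daily, 21-day cycles). Response was assessed by RECIST 1.0 with restaging at 9 or 6 weeks, then every 9 weeks, and 95% exact CIs were given. PFS was estimated by Kaplan–Meier from first dose. Treatment duration ran from first dose to last dose or the 25 March 2011 data cut.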
# BRAF wild-type melanoma = assay: Tumour response in BRAF wild-type melanoma; format: in vivo, human; conditions: three patients with BRAF wild-type melanoma
# Procedure, shortened: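 Patients had histologically confirmed incurable solid tumours, ECOG ≤1, and received accelerated dose titration from 12 mg daily on 21-day cycles until progression or intolerable toxicity. Response was assessed by RECIST 1.0. Baseline imaging was within 35 days. Restaging was at 9 weeks (escalation) or 6 weeks (expansion), then every 9 weeks.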
# [7] = among the eight patients who progressed
smiles,measurement,setting,value
CCCS(=O)(=O)Nc1ccc(F)c(C(=O)c2c[nH]c3ncc(-c4ccc(Cl)cc4)cc23)c1F [vemurafenib],Inhibition in cell line with K601E mutation,[1],less inhibition
same,Reduction in risk of death,"[2]; Phase III, first-line vs dacarbazine, V600E mutant metastatic melanoma",63%
same,Unconfirmed responses,"[2]; V600E BRAF-mutant metastatic melanoma, Phase I",81%
same,Confirmed response rate,"[2]; V600E-mutant BRAF metastatic melanoma, Phase III vs dacarbazine",48%
same,Photosensitivity,[2],commonly reported
same,Response rate,"[2]; ten of 336 patients carrying the V600K mutation, Phase III",40%
same,Penetration of the blood-brain barrier,[3],neither vemurafenib nor dabrafenib demonstrate penetration
"CC(C)(C)c1nc(-c2cccc(NS(=O)(=O)c3c(F)cccc3F)c2F)c(-c2ccnc(N)n2)s1 [dabrafenib, Dabrafenib]",Patients experiencing AEs higher than grade 2,[4]; human,24%
same,Patients requiring dose reductions,[4]; human,7%
same,Patients requiring dose reductions for fatigue,[4]; human,2%
same,Patients requiring dose reductions for neutropenia,[4]; human,1%
same,Patients requiring dose reductions for pyrexia,[4]; human,3%
same,Patients with arthralgia of grade 2 or higher,[4]; human,less than 5%
same,Patients with dose-limiting toxicities (DLTs),[4]; human,three of 20
same,Patients with pyrexia as a serious AE,[4]; human,4%
same,Patients with treatment-related actinic keratosis,[4]; human,10%
same,Patients with treatment-related fatigue grade 2 or higher,[4]; human,8%
same,Patients with treatment-related hyperkeratosis,[4]; human,26%
same,Patients with treatment-related hyperkeratotic lesions of grade 2 or above,[4]; human,3%
same,Patients with treatment-related pyrexia,[4]; human,20%
same,Patients with treatment-related pyrexia grade 2 or higher,[4]; human,6%
same,Range of onset of cutaneous SCC,[4]; human,9 to 217 days
same,Range of time to first pyrexia,[4]; human,1 to 532 days
same,"Treatment-related cutaneous squamous cell carcinoma, grade 2 or higher, Total",[4]; human,20 (11) ^* n (%)
same,"Treatment-related cutaneous squamous cell carcinoma, toxicity grade 2",[4]; human,0 n (%)
same,"Treatment-related cutaneous squamous cell carcinoma, toxicity grade 3",[4]; human,20 (11) n (%)
same,"Treatment-related fatigue, grade 2 or higher, Total",[4]; human,14 (8) n (%)
same,"Treatment-related fatigue, toxicity grade 2",[4]; human,12 (7) n (%)
same,"Treatment-related fatigue, toxicity grade 3",[4]; human,2 (1) n (%)
same,"Treatment-related pyrexia, grade 2 or higher, Total",[4]; human,(6) n (%)
same,"Treatment-related pyrexia, toxicity grade 2",[4]; human,10 (5) n (%)
same,"Treatment-related pyrexia, toxicity grade 3",[4]; human,1 (<1) n (%)
same,Non-cutaneous SCC,[4],not observed
same,Patients with keratoacanthoma,[4],three
same,Photosensitivity,[4],not observed
same,Recurrence or metastasis of cutaneous SCC after local excision,[4],no recurrence or metastasis was observed
same,Patients achieving complete resolution of all brain lesions,[5]; RP2D,four of ten
same,Patients with decreasing size of extracranial metastases,[5]; among patients with responding brain lesions,all nine
same,Patients with site of progression in extracranial sites alone,[5]; [7],three
same,Patients with site of progression in the brain alone,[5]; [7],three
same,Survival at 5 months,[5]; n=10,All patients were alive at 5 months
same,Time at which the most durable responder met criteria for progressive disease,[5]; remains on study at 19 months,15 months
same,Patients with decrease in mean SUVmax of tumour FDG uptake vs baseline,tumour FDG uptake; 53 of 56 patients,95%
same,Median decrease in mean SUVmax of tumour FDG uptake,tumour FDG uptake; 56 patients,60%
same,Range of percentage change from baseline in mean SUVmax,tumour FDG uptake; 56 patients,−100% to 19
same,Patients who received treatment for at least 6 months,"[6]; V600K, all dose levels, nine patients",50%
same,Responses,[6]; three patients with non-V600 or complex BRAF mutations,no responses were observed
same,Responses,BRAF wild-type melanoma,no responses were observed
same,Penetration of the blood-brain barrier,[3],neither vemurafenib nor dabrafenib demonstrate penetration
same,Penetration of the intact blood–brain barrier by the parent drug,"[3]; preclinical, after single-dose administration, ref unpublished data",minimal penetration
